Measurements: PMC8268672 (Bioorganic Chemistry, 2021)
≈ marks a conversion by molar mass, not a printed value. Where two headings read alike, the source gives them in different places.

Legend:
Human Coronavirus (229E) = experiment: CPE reduction assay in HEL cells; type: cell-based; details: read-out: Antiviral EC50, Human Coronavirus (229E)
[1] = system: Klebsiella aerogenes (NCIM-2098); experiment: Agar disk diffusion, inhibition zone; type: cell-based; details: 100 µg/8 mm disc, triplicate, mean ± SD
[2] = system: Aspergillus fumigatus (NCIM 2081); experiment: Agar disk diffusion, inhibition zone; type: cell-based; details: 100 µg/8 mm disc, triplicate, mean ± SD
Influenza B B/Ned/537/05 = experiment: CPE reduction assay in MDCK cells; type: cell-based; details: Influenza B virus, read-out: Antiviral EC50, Influenza B B/Ned/537/05, MTS
[3] = system: Aspergillus niger (NCIM 2191); experiment: Agar disk diffusion, inhibition zone; type: cell-based; details: 100 µg/8 mm disc, triplicate, mean ± SD
How it was run: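 For the fungal strain, discs soaked in test compound solution (DMSO stock diluted with distilled water) sat on seeded Mueller-Hinton agar. Clotrimazole was the reference. Incubation ran 48 h at 35 °C, in triplicate. Zone of growth inhibition recorded in mm as the mean diameter around each disc.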

[4] = system: Staphylococcus aureus (ATCC 29213); experiment: MIC, broth microdilution; type: cell-based; details: ATCC29213, read-out: Minimum inhibitory concentration (MIC), SA
How it was run: (§1)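 Antibacterial MICs by CLSI broth microdilution in Mueller-Hinton broth. Test compounds and standard drugs are serially diluted two-fold from 512 to 0.25. The bacterial broth culture is grown 2-6 h to a 0.5 McFarland turbidity, then adjusted with sterile solution to the final inoculum.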

Yellow Fever virus = experiment: microbe, parasite or virus in culture; type: cell-based; details: Yellow fever virus, Vero, read-out: Antiviral EC50, Yellow Fever virus
Para-influenza-3 virus = experiment: CPE reduction assay in Vero cells; type: cell-based, Parainfluenza-3 virus; details: Vero, read-out: Antiviral EC50, Para-influenza-3 virus
Punta Toro virus = experiment: CPE reduction assay in Vero cells; type: cell-based; details: read-out: Antiviral EC50, Punta Toro virus
[5] = system: Influenza A/H3N2 A/HK/7/87; experiment: CPE reduction assay in MDCK cells; type: cell-based; details: Influenza A virus
[6] = system: Pseudomonas aeruginosa (MCCB 0035); experiment: Agar disk diffusion, inhibition zone; type: cell-based; details: 100 µg/8 mm disc, triplicate, mean ± SD
[7] = system: Bacillus cereus (NCIM-2458); experiment: Agar disk diffusion, inhibition zone; type: cell-based; details: 100 µg/8 mm disc, triplicate, mean ± SD
[8] = system: Escherichia coli (ATCC 8739); experiment: Agar disk diffusion, inhibition zone; type: cell-based; details: 100 µg/8 mm disc, triplicate, mean ± SD
How it was run: (§2)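 Agar disk diffusion on Mueller-Hinton agar plates seeded with a standard bacterial suspension. Test compound stock in DMSO, diluted with distilled water; 8 mm sterile filter-paper discs soaked in the solution. Ampicillin was the reference. Plates incubated at 35 °C for 24 h, in triplicate. Read-out is the average inhibition-zone diameter (mm) around each disc.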

[9] = system: Lactobacillus casei (NCIM-2651); experiment: Agar disk diffusion, inhibition zone; type: cell-based; details: 100 µg/8 mm disc, triplicate, mean ± SD
[10] = system: Aspergillus fumigatus (NCIM 2081); experiment: MIC, broth microdilution; type: cell-based; details: NCIM2081, read-out: Minimum inhibitory concentration (MIC), AF
How it was run: (§3)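 Antifungal MICs by CLSI broth microdilution in Sabouraud liquid medium. Test compounds and standard drugs are serially diluted two-fold from 512 to 0.25. The fungal broth culture is grown 24 h at 35 °C to a 0.5 McFarland turbidity, then adjusted with sterile solution to the final inoculum.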

Vaccinia virus = experiment: microbe, parasite or virus in culture; type: cell-based; details: Orthopoxvirus vaccinia, HEL, read-out: Antiviral EC50, Vaccinia virus
[11] = system: Candida albicans (NCIM 2087); experiment: MIC, broth microdilution; type: cell-based; details: NCIM2087, read-out: Minimum inhibitory concentration (MIC), CA
How it was run: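 CLSI broth microdilution in Sabouraud liquid medium, with test compound two-fold serially diluted from 512 to 0.25. Fungal broth culture grown 24 h at 35 °C to 0.5 McFarland turbidity, then adjusted with sterile solution to a final […] inoculum. MIC expressed in µg/mL.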

[12] = system: Escherichia coli (ATCC 8739); experiment: MIC, broth microdilution; type: cell-based; details: ATCC8739, read-out: Minimum inhibitory concentration (MIC), EC
How it was run: (§4)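 Broth microdilution per CLSI in Mueller-Hinton broth, using two-fold serial dilutions of test compound and reference drugs from 512 to 0.25. Bacterial broth cultures were grown 2-6 h to 0.5 McFarland turbidity, then diluted with sterile solution to the final inoculum. MIC is reported in µg/mL.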

[13] = system: Streptococcus pneumonia (ATCC 49619); experiment: Agar disk diffusion, inhibition zone; type: cell-based; details: 100 µg/8 mm disc, triplicate, mean ± SD
[14] = system: Candida albicans (NCIM 2087); experiment: Agar disk diffusion, inhibition zone; type: cell-based; details: 100 µg/8 mm disc, triplicate, mean ± SD
[15] = system: Cryptococcus neoformans (ATCC 9011); experiment: MIC, broth microdilution; type: cell-based; details: ATCC9011, read-out: Minimum inhibitory concentration (MIC), CN
How it was run: as §3

Vero cells = details: Vero cell cultures; microscopically detectable alteration of normal cell morphology
[16] = system: Aspergillus niger (NCIM 2191); experiment: MIC, broth microdilution; type: cell-based; details: NCIM2191, read-out: Minimum inhibitory concentration (MIC), AN
How it was run: as §3

Reovirus-1 = experiment: CPE reduction assay in Vero cells; type: cell-based; details: read-out: Antiviral EC50, Reovirus-1
Adeno virus-2 = experiment: CPE reduction assay in HEL cells; type: cell-based; details: read-out: Antiviral EC50, Adeno virus-2
[17] = system: Influenza A/H1N1 A/Ned/378/05; experiment: CPE reduction assay in MDCK cells; type: cell-based; details: Influenza A virus
[18] = system: Pseudomonas aeruginosa (MCCB 0035); experiment: MIC, broth microdilution; type: cell-based; details: read-out: Minimum inhibitory concentration (MIC), PA
How it was run: as §4

[19] = system: Cryptococcus neoformans (ATCC 9011); experiment: Agar disk diffusion, inhibition zone; type: cell-based; details: 100 µg/8 mm disc, triplicate, mean ± SD
[20] = system: Human embryonic lung (HEL) cells; details: HEL cell cultures; microscopically detectable alteration of normal cell morphology
[21] = system: Staphylococcus aureus (ATCC 29213); experiment: Agar disk diffusion, inhibition zone; type: cell-based; details: 100 µg/8 mm disc, triplicate, mean ± SD
How it was run: as §2

[22] = system: Madin Darby canine kidney (MDCK) cells; details: dog
[23] = system: Salmonella typhimurium (NCIM-2501); experiment: Agar disk diffusion, inhibition zone; type: cell-based; details: 100 µg/8 mm disc, triplicate, mean ± SD
[24] = system: Klebsiella aerogenes (NCIM-2098); experiment: MIC, broth microdilution; type: cell-based; details: NCIM2098, read-out: Minimum inhibitory concentration (MIC), KA
How it was run: as §1

Sindbis virus = experiment: CPE reduction assay in Vero cells; type: cell-based; details: read-out: Antiviral EC50, Sindbis virus
[25] = system: Bacillus cereus (NCIM-2458); experiment: MIC, broth microdilution; type: cell-based; details: NCIM2458, read-out: Minimum inhibitory concentration (MIC), BC
How it was run: as §4

MT4 cells = details: MT4 cell cultures; colorimetric MTT cell viability assay
Coxsackie virus B4 = experiment: CPE reduction assay in Vero cells; type: cell-based; details: Enterovirus B, read-out: Antiviral EC50, Coxsackie virus B4
[26] = read-out: Antiviral EC50, Influenza A/H3N2 A/HK/7/87, MTS
[27] = read-out: Antiviral EC50, Influenza A/H3N2 A/HK/7/87, visual CPE score
[28] = read-out: Antiviral EC50, Influenza A/H1N1 A/Ned/378/05, MTS
[29] = read-out: Antiviral EC50, Influenza A/H1N1 A/Ned/378/05, visual CPE score

| Structure (SMILES) | EC50 (Human Coronavirus (229E)) | Diameter of growth inhibition zone, KA [1] | Diameter of growth inhibition zone, AF [2] | EC50 (Influenza B B/Ned/537/05) | Diameter of growth inhibition zone, AN [3] | MIC [4] | EC50 (Yellow Fever virus) | EC50 (Para-influenza-3 virus) | EC50 (Punta Toro virus) | EC50 [5, 26] | EC50 [5, 27] | Diameter of growth inhibition zone, PA [6] | Diameter of growth inhibition zone, BC [7] | Diameter of growth inhibition zone, EC [8] | Diameter of growth inhibition zone, LC [9] | MIC [10] | EC50 (Vaccinia virus) | MIC [11] | MIC [12] | Diameter of growth inhibition zone, SP [13] | also measured |
| --- | --- | --- | --- | --- | --- | --- | --- | --- | --- | --- | --- | --- | --- | --- | --- | --- | --- | --- | --- | --- | --- |
| Cc1ccc(S(=O)(=O)N2C(=O)CSC2c2ccccc2)cc1 (stereo not drawn) [5a, 3-[(4-Methylphenyl)sulfonyl]-2-phenyl-1,3-thiazolidin-4-one] | > 100 µM | 07 ± 1.74 mm | 10.2 ± 1.2 mm | > 100 µM | 10.1 ± 1.1 mm | 64 µg/mL (≈ 192 µM) | > 100 µM | > 100 µM | > 100 µM | > 100 µM | > 100 µM | 12.5 ± 0.6 mm | 08 ± 0.4 mm | 13.2 ± 1.1 mm | 10 ± 0.4 mm | 64 µg/mL (≈ 192 µM) | > 100 µM | 64 µg/mL (≈ 192 µM) | 64 µg/mL (≈ 192 µM) | 08 ± 0.8 mm | Diameter of growth inhibition zone, CA [14]: 10.8 ± 2.3 mm; MIC [15]: 128 µg/mL (≈ 384 µM); Minimum cytotoxic conc. (Vero cells): >100 µM; MIC [16]: 32 µg/mL (≈ 96 µM); EC50 (Reovirus-1): > 100 µM; EC50 (Adeno virus-2): > 100 µM; EC50 [17, 28]: > 100 µM; EC50 [17, 29]: > 100 µM; MIC [18]: 128 µg/mL (≈ 384 µM); Diameter of growth inhibition zone, CN [19]: 8.2 ± 0.5 mm; Minimum cytotoxic conc. [20]: >100 µM; Diameter of growth inhibition zone, SA [21]: 13.8 ± 0.9 mm; Cytotoxicity, Minimum cytotoxic conc. [22]: >100 µM; Diameter of growth inhibition zone, ST [23]: 07 ± 1.5 mm; MIC [24]: > 256 µg/mL; EC50 (Sindbis virus): > 100 µM; MIC [25]: 128 µg/mL (≈ 384 µM); Minimum cytotoxic conc. (MT4 cells): >125 µM; EC50 (Coxsackie virus B4): > 100 µM |
| Cc1ccc(S(=O)(=O)N2C(=O)CSC2c2cccc(Br)c2)cc1 (stereo not drawn) [5c, 2-(3-Bromophenyl)-3-[(4-methylphenyl)sulfonyl]-1,3-thiazolidin-4-one] | > 100 µM | 14 ± 0.6 mm | 11 ± 1.5 mm | > 100 µM | 12 ± 0.6 mm | 32 µg/mL (≈ 77.6 µM) | > 100 µM | > 100 µM | > 100 µM | > 100 µM | > 100 µM | 16 ± 1.5 mm | 12 ± 0.32 mm | 19 ± 0.53 mm | 14 ± 0.43 mm | 32 µg/mL (≈ 77.6 µM) | > 100 µM | 32 µg/mL (≈ 77.6 µM) | 16 µg/mL (≈ 38.8 µM) | 10 ± 0.9 mm | Diameter of growth inhibition zone, CA [14]: 12.1 ± 0.9 mm; MIC [15]: 64 µg/mL (≈ 155 µM); Minimum cytotoxic conc. (Vero cells): >100 µM; MIC [16]: 32 µg/mL (≈ 77.6 µM); EC50 (Reovirus-1): > 100 µM; EC50 (Adeno virus-2): > 100 µM; EC50 [17, 28]: > 100 µM; EC50 [17, 29]: > 100 µM; MIC [18]: 16 µg/mL (≈ 38.8 µM); Diameter of growth inhibition zone, CN [19]: 7.5 ± 0.5 mm; Minimum cytotoxic conc. [20]: >100 µM; Diameter of growth inhibition zone, SA [21]: 17 ± 1.2 mm; Cytotoxicity, Minimum cytotoxic conc. [22]: >100 µM; Diameter of growth inhibition zone, ST [23]: 12 ± 0.32 mm; MIC [24]: 16 µg/mL (≈ 38.8 µM); EC50 (Sindbis virus): > 100 µM; MIC [25]: 32 µg/mL (≈ 77.6 µM); Minimum cytotoxic conc. (MT4 cells): >125 µM; EC50 (Coxsackie virus B4): > 100 µM |
